Measured values taken from ChEMBL document CHEMBL1143913, “Pyrimidinone-peptoid hybrid molecules with distinct effects on molecular chaperone function and cell proliferation” (Bioorg Med Chem, 2008).

Experiments:
Saccharomyces cerevisiae [1] = assay: Inhibition of SV40 T antigen-stimulated Hsp70 ATPase in yeast assessed as ATP hydrolysis relative to control
Procedure, shortened: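 Yeast Ssa1p was pre-bound to ATP and run as a single-turnover assay with purified SV40 TAg (0.4 µM). Compound (300 µM) or DMSO was added at 60 s, and that time was set to zero. Runs were averaged over multiple experiments, kinetics were fitted, and the value is the fold change in TAg-stimulated ATP hydrolysis versus DMSO.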

SK-BR-3 = assay: Antiproliferative activity against human SK-BR3 cells after 96 hrs by MTS assay; format: functional; settings: SK-BR-3, 96 h
Procedure, shortened: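 Cells were kept in exponential growth in DMEM with 10% FBS, 1% penicillin and 1% glutamine, seeded at 4,000 per well and grown 48 h, with a time-zero plate counted. They were then exposed for 72 h to DMSO (1 v/v) or a concentration range in quadruplicate. Cell number was read by MTS/N-methylphenazine methylsulfate absorbance at 490 minus 630 nm. GI50 is relative to DMSO over the 72 h or 96 h period, and values above 50 µM are given as >50.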

Saccharomyces cerevisiae [2] = assay: Inhibition of yeast Hsp70 ATPase assessed as ATP hydrolysis relative to control
Procedure, shortened: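 Purified yeast Hsp70 (Ssa1p) was pre-bound to ATP and run as a single-turnover assay, so that only the hydrolysis step is measured. Compound (300 µM) or DMSO was added at 0 s, and that time was set to zero. Results from multiple experiments were averaged, kinetics were fitted, and the value is the fold change in hydrolysis versus DMSO.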

SMILES | Fold change (Saccharomyces cerevisiae [1]) | GI50 (SK-BR-3) | Fold change (Saccharomyces cerevisiae [2])
CCCCNC(=O)C(c1ccc(OCC(=O)OC)c(C(=O)OC)c1)N(Cc1ccccc1)C(=O)CCCCCN1C(=O)NC(c2ccc(-c3ccccc3)cc2)C(C(=O)OCc2ccccc2)=C1C (configuration not stated) | -1.9 | 14 µM | 1.5
CC1=C(C(=O)OCc2ccccc2)C(C2CCCCC2)NC(=O)N1CCCCCC(=O)O (configuration not stated) | 1.5 | > 50 µM | 1
CC1=C(C(=O)OCc2ccccc2)C(c2ccccc2-c2ccccc2)NC(=O)N1CCCCCC(=O)O (configuration not stated) | -5 | > 50 µM | 1
CCCCNC(=O)C(c1ccc(OCC(=O)OC)c(C(=O)OC)c1)N(CCC1=CCCCC1)C(=O)CCCCCN1C(=O)NC(c2ccc(-c3ccccc3)cc2)C(C(=O)OCc2ccccc2)=C1C (configuration not stated) | -1.2 | 39 µM | 6.1
CCCCCCN(C(=O)CCCCCN1C(=O)NC(c2ccc(-c3ccccc3)cc2)C(C(=O)OCc2ccccc2)=C1C)C(C(=O)NCCCC)c1ccc(O)cc1 (configuration not stated) | 9.2 | > 50 µM | 11.8
CC1=C(C(=O)OCc2ccccc2)C(c2ccc(Cl)cc2)NC(=O)N1CCCCCC(=O)O (configuration not stated) | -1.6 | > 50 µM | 1.3
COC(=O)CCCCCN1C(=O)NC(c2ccc(-c3ccccc3)cc2)C(C(=O)OCc2ccccc2)=C1C (configuration not stated) | -1.2 | > 50 µM | 2.6
CC1=C(C(=O)OCc2ccccc2)C(c2ccc(C(F)(F)F)cc2)NC(=O)N1CCCCCC(=O)O (configuration not stated) | 1.1 | > 50 µM | 1.2
CCCCCCN(C(=O)CCCCCN1C(=O)NC(c2ccc(-c3ccccc3)cc2)C(C(=O)OCc2ccccc2)=C1C)C(C(=O)NCCCC)c1ccccn1 (configuration not stated) | 5.5 | > 50 µM | 4.2
CC1=C(C(=O)OCc2ccccc2)C(c2ccc(C(C)(C)C)cc2)NC(=O)N1CCCCCC(=O)O (configuration not stated) | -3.5 | > 50 µM | 1
CCCCCCN(C(=O)CCCCCN1C(=O)NC(c2ccc(-c3ccccc3)cc2)C(C(=O)OCc2ccccc2)=C1C)C(C)C(=O)NCCCC (configuration not stated) | 1 | > 50 µM | 1.6
CC1=C(C(=O)OCc2ccccc2)C(c2ccc3ccccc3c2)NC(=O)N1CCCCCC(=O)O (configuration not stated) | -1.4 | > 50 µM | -1.1
CC1=C(C(=O)OCc2ccccc2)C(c2ccccc2)NC(=O)N1CCCCCC(=O)O (configuration not stated) | -1.1 | > 50 µM | 1.5
CCCCCCN(C(=O)CCCCCN1C(=O)NC(c2ccc(-c3ccccc3)cc2)C(C(=O)OCc2ccccc2)=C1C)C(C(=O)NCCCC)C1CCCCC1 (configuration not stated) | 1.1 | > 50 µM | 3.2
CCCCCCN(C(=O)CCCCCN1C(=O)NC(c2ccc(-c3ccccc3)cc2)C(C(=O)OCc2ccccc2)=C1C)C(C(=O)NCCCC)c1ccccc1 (configuration not stated) | 1.1 | > 50 µM | 3.2
CCCCNC(=O)C(c1ccc(OCC(=O)OC)c(C(=O)OC)c1)N(CCc1ccccn1)C(=O)CCCCCN1C(=O)NC(c2ccc(-c3ccccc3)cc2)C(C(=O)OCc2ccccc2)=C1C (configuration not stated) | -1.1 | 7.5 µM | -1.1
CC1=C(C(=O)OCc2ccccc2)C(c2cccc([N+](=O)[O-])c2)NC(=O)N1CCCCCC(=O)O (configuration not stated) | 1.1 | > 50 µM | -1.1
CCCCNC(=O)C(c1ccc(OCC(=O)OC)c(C(=O)OC)c1)N(CCc1c[nH]c2ccccc12)C(=O)CCCCCN1C(=O)NC(c2ccc(-c3ccccc3)cc2)C(C(=O)OCc2ccccc2)=C1C (configuration not stated) | -1.3 | > 50 µM | 10.3
CCCCNC(=O)C(c1ccc(OCC(=O)OC)c(C(=O)OC)c1)N(Cc1ccccn1)C(=O)CCCCCN1C(=O)NC(c2ccc(-c3ccccc3)cc2)C(C(=O)OCc2ccccc2)=C1C (configuration not stated) | -1.1 | 7.1 µM | 1
CC1=C(C(=O)OCc2ccccc2)C(c2ccc([N+](=O)[O-])cc2)NC(=O)N1CCCCCC(=O)O (configuration not stated) | 1.1 | > 50 µM | 1.2
COC(=O)CCCCCN1C(=O)NC(c2ccccc2)C(C(=O)OCc2ccccc2)=C1C (configuration not stated) | -1.7 | > 50 µM | 2.3
CCCCNC(=O)C(c1ccc(OCC(=O)OC)c(C(=O)OC)c1)N(CCc1ccccc1)C(=O)CCCCCN1C(=O)NC(c2ccc(-c3ccccc3)cc2)C(C(=O)OCc2ccccc2)=C1C (configuration not stated) | 1.3 | 32 µM | 12.3
CC(=O)O[C@H]1C(=O)[C@@]2(C)[C@H]([C@H](OC(=O)c3ccccc3)[C@]3(O)C[C@H](OC(=O)[C@H](O)[C@@H](NC(=O)c4ccccc4)c4ccccc4)C(C)=C1C3(C)C)[C@]1(OC(C)=O)CO[C@@H]1C[C@@H]2O [PACLITAXEL] | – | 6.1 µM | –

Other lines, results leading:

Fold change (Saccharomyces cerevisiae [1]) | GI50 (SK-BR-3) | Fold change (Saccharomyces cerevisiae [2]) | SMILES
2.1 | > 50 µM | 19.1 | CCCCCCN(C(=O)CCCCCN1C(=O)NC(c2ccc(-c3ccccc3)cc2)C(C(=O)OCc2ccccc2)=C1C)C(C(=O)NCCCC)c1ccc(O)c(C(=O)OC)c1 (configuration not stated)
-1.1 | 6.9 µM | 1 | CCCCCCN(C(=O)CCCCCN1C(=O)NC(c2ccc([N+](=O)[O-])cc2)C(C(=O)OCc2ccccc2)=C1C)C(C(=O)NCCCC)c1ccc(OCC(=O)OC)c(C(=O)OC)c1 (configuration not stated)
-2.2 | > 50 µM | 1.1 | CCCCCCN(C(=O)CCCCCN1C(=O)NC(c2ccc(-c3ccccc3)cc2)C(C(=O)OCc2ccccc2)=C1C)C(C(=O)NCCCC)c1ccc(OCC(=O)O)c(C(=O)O)c1 (configuration not stated)
-2.1 | 6.3 µM | 1.2 | CCCCCCN(C(=O)CCCCCN1C(=O)NC(C2CCCCC2)C(C(=O)OCc2ccccc2)=C1C)C(C(=O)NCCCC)c1ccc(OCC(=O)OC)c(C(=O)OC)c1 (configuration not stated)
-1.5 | 6 µM | 1.1 | CCCCCCN(C(=O)CCCCCN1C(=O)NC(c2cccc([N+](=O)[O-])c2)C(C(=O)OCc2ccccc2)=C1C)C(C(=O)NCCCC)c1ccc(OCC(=O)OC)c(C(=O)OC)c1 (configuration not stated)
-4.8 | > 50 µM | 1 | CCCCCCN(C(=O)CCCCCN1C(=O)NC(c2ccc(C(F)(F)F)cc2)C(C(=O)OCc2ccccc2)=C1C)C(C(=O)NCCCC)c1ccc(OCC(=O)OC)c(C(=O)OC)c1 (configuration not stated)
-4 | 17 µM | -1.1 | CCCCCCN(C(=O)CCCCCN1C(=O)NC(c2ccccc2-c2ccccc2)C(C(=O)OCc2ccccc2)=C1C)C(C(=O)NCCCC)c1ccc(OCC(=O)OC)c(C(=O)OC)c1 (configuration not stated)
-1.1 | 10 µM | 1 | CCCCCCN(C(=O)CCCCCN1C(=O)NC(c2ccc3ccccc3c2)C(C(=O)OCc2ccccc2)=C1C)C(C(=O)NCCCC)c1ccc(OCC(=O)OC)c(C(=O)OC)c1 (configuration not stated)
-1.6 | 42 µM | 2.2 | CCCCCCN(C(=O)CCCCCN1C(=O)NC(c2ccc(C3CCCCC3)cc2)C(C(=O)OCc2ccccc2)=C1C)C(C(=O)NCCCC)c1ccc(OCC(=O)OC)c(C(=O)OC)c1 (configuration not stated)
-5.2 | 29 µM | 1.2 | CCCCCCN(C(=O)CCCCCN1C(=O)NC(c2ccc(C(C)(C)C)cc2)C(C(=O)OCc2ccccc2)=C1C)C(C(=O)NCCCC)c1ccc(OCC(=O)OC)c(C(=O)OC)c1 (configuration not stated)
